Wee1 degr inh = inhibitors of human Wee1 degradation. P30291. HeLa Luc-Wee1K328M stability, luciferase luminescence; 100% = proteasome inhibitor MG132 effect. reporter increase, % at 5 µM. 220,000 tested, 1.2% active;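 active = activation above the mean of all tested compounds plus 3 SD, set per screening run, cut at about 8.8% in these data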;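 also: cells exposed to compound for 20 h before luminescence read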
p97 inhibitor = blocks human p97 ATPase activity. P55072. recombinant p97 ATPase, Kinase-Glo ATP luminescence, 3 h. inhibition, % at 8 µM. 220,000 tested, 0.42% active. AID 1481; in the data active = inhibition above about 15%
Arbovirus inh = antivirals against arbovirus infection | arbovirus infection cell-based antiviral screen | inhibition, % at 10 µM | 200,000 tested, 0.37% active | AID 1251; in the data active = inhibition above about 30%
Redox H2O2 prof = compounds producing H2O2 with reducing agent – biochemical, NIH compound library profiling, artefact control for MLSCN library redox annotation, primary screen; DTT-dependent redox cycling H2O2, phenol red/HRP absorbance; 100% = 100 µM peroxide control, 0% = buffer; activation, % at 10 µM; 200,000 tested, 0.03% active; AID 878;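 active = activation of at least 50% relative to the plate's high and low controls in the primary single-dose screen; inactive = activation below 50%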;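 also: compound incubated with DTT at 0.8 mM final as the reducing agent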
PKD1 inh = inhibitors of human PKD1 kinase | AID 797 | PKD1 kinase fluorescence polarization assay | inhibition, % (test concentration not listed) | 200,000 tested, 0.056% active; in the data active = inhibition above about 50%
RBBP9 inhibitor = inhibitors of human serine hydrolase RBBP9; 220,000 tested, 0.2% active; recombinant RBBP9, FP-Rh probe fluorescence polarization; O75884; inhibition, % at 7.94 µM;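 active = inhibition above the campaign mean of all tested compounds plus 3 SD, cut at about 14% in these data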
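Measured by: FP readout at 525/598 nm; material: recombinant human RBBP9; also added: Serine-hydrolase probe FP-Rh, 375 nM pre-mixing; medium: Tris buffer pH 8.0, NaCl, Pluronic; replication: one well per compound; doses: one concentration, 7.94 µM nominal, 0.794% DMSO; timing: preincubation 30 min plus labeling 45 min at 25 °C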
Of the large screens only hits and unclear results are named; the others gave an inactive call; ! = not active in a repeat. Hits are enriched below; roughly 2.2% of the tested compounds scored in any of these assays.

Cn1c(Oc2ccccc2NCc2cc(Br)ccc2O)cc(=O)n(C)c1=O	Arbovirus inh 32
O=c1[nH]c2ccc(NC(=S)Nc3ccc(F)cc3)cc2[nH]1	Wee1 degr inh 9.7 (no result: Arbovirus inh, Redox H2O2 prof, PKD1 inh)
Cc1cc(C)n(S(=O)(=O)c2cccc(Cl)c2Cl)n1	none
CC(=O)N1CC(=O)N=C1SCC(=O)Nc1nc(C)c(-c2ccccc2)s1	none
N#C/C(=C\c1cn[nH]c1-c1ccc(Cl)cc1)C(=O)NCc1ccccc1	Arbovirus inh 37
Nc1cc(-c2ccccc2)ccc1O	Wee1 degr inh 10.1!
O=C(CCN1CCCCCC1)c1ccccc1	RBBP9 inhibitor 18
O=c1cc(CSc2nnnn2-c2ccccc2)nc(Nc2ccc(F)cc2)[nH]1	Arbovirus inh 30.6
Cc1c(Cl)cccc1NC(=O)c1cc(-c2ccccc2O)n[nH]1	Arbovirus inh 30
CC1CC(C)CN(S(=O)(=O)c2ccccc2[N+](=O)[O-])C1 (stereo unspecified)	none
C[C@H](NC(=O)OC(C)(C)C)C(=O)N/N=C/C1=Cc2ccccc2OC1	Wee1 degr inh 9.7 (no result: Arbovirus inh, Redox H2O2 prof, PKD1 inh)
O=C(CCS(=O)(=O)c1ccc(Br)s1)NC1CCCC1	none
CCC/C(=N/NC(=O)c1ccc2c(c1)OCO2)c1cccs1	none
S=C1c2ccccc2CN1c1ccccc1	none
CC(C)c1ccc(/C=C2\SC(N3CCOCC3)=NC2=O)cc1	Wee1 degr inh 9.2 (no result: Arbovirus inh, Redox H2O2 prof, PKD1 inh)
C=CCn1c(SCc2c(C)noc2C)nnc1C1COc2ccccc2O1 (stereo unspecified)	Arbovirus inh 71.0
Fc1ccc(Sc2cc(Cl)c(-c3ccccc3)nn2)cc1	none
Cc1ccnc(N(C(=O)c2cccs2)C(=O)c2cccs2)c1	Wee1 degr inh 12
CCCNC(=O)CN(c1cccc(F)c1)S(C)(=O)=O	none
Cn1cc(S(=O)(=O)N2CCCC(C(=O)O)C2)cn1 (stereo unspecified)	none
COc1ccc(/C=C/C(=O)Nc2ccccc2C(=O)N2CCCC2)cc1	none
Cc1cc(C)cc(Nc2cc(=O)n(C3CCCCC3)c(=O)[nH]2)c1	none
O=C(/C=C/c1cc[n+](CC(=O)c2ccc3cccc4c3c2CC4)cc1)c1ccc2cccc3c2c1CC3	p97 inhibitor 46 (no result: Arbovirus inh, Redox H2O2 prof, PKD1 inh)
CCSCc1nnc(SCC(=O)Nc2cccc(SC)c2)n1C	none
COc1ccc([C@@H]2[C@H]3C(=O)N(c4cccc(C(F)(F)F)c4)C(=O)[C@H]3ON2C)cc1	none
CN(C)CC(CCC(CN(C)C)C(=O)c1ccccc1)C(=O)c1ccccc1 (stereo unspecified)	Wee1 degr inh 11.2 (no result: Arbovirus inh, Redox H2O2 prof, PKD1 inh)
CCCCOc1ccc(Cl)cc1CSc1nnc(C)n1N	none
COc1ccc(CC2(CO)CCN(Cc3ccc4nsnc4c3)CC2)cc1	none
O=C(O)CCCC(=O)Nc1nc2n(n1)C(c1ccc(F)cc1)CC(c1ccc(Cl)cc1)N2 (stereo unspecified)	Arbovirus inh 39.0
Cc1cc(CNC(=O)c2ccc3c(c2)OCO3)c2ccccc2n1	none
Fc1ccc(NC(=S)Nc2cccnc2)c(F)c1F	Wee1 degr inh 9.5
CCC(=O)Oc1ccc2c(C)cc(=O)oc2c1C(=O)c1ccccc1	none
FC(F)Oc1ccc(NC(=S)NCC2COc3ccccc3O2)cc1 (stereo unspecified)	none
COc1ccc(/C=C/C(=O)Nc2ccccc2C(=O)O)cc1OC	Arbovirus inh 57.6
COC(=O)C1=C(N)Oc2cc(C)n(Cc3cccnc3)c(=O)c2C1c1ccccc1OC (stereo unspecified)	none
O=C(O)c1ccc(COc2ccccc2Cl)cc1	Wee1 degr inh 9.1
CCn1cc(C2=NC(c3ccccc3)CO2)c2ccccc21 (stereo unspecified)	Wee1 degr inh 39
Cc1onc(-c2ccccc2)c1-c1ccnn1S(=O)(=O)c1ccc(Cl)cc1	Wee1 degr inh 10.0 (no result: Arbovirus inh, Redox H2O2 prof, PKD1 inh)
Cc1nn(Cc2ccccc2Cl)c(C)c1C(=O)NCCN1C(=O)S/C(=C\c2ccccc2)C1=O	none
Nc1c(C(=O)N/N=C/c2cccnc2)cnn1-c1ccccc1	Wee1 degr inh 9.6
COC(=O)C/C(O)=C(/N=Nc1cccc(C(F)(F)F)c1)C(=O)OC	none
NC(=O)C1(N2CCCCC2)CCN(C(=S)Nc2ccc(S(N)(=O)=O)cc2)CC1	none
O=C(Nn1c(SCc2cccc([N+](=O)[O-])c2)nc2ccccc2c1=O)c1ccccc1	Arbovirus inh 39.0
Cc1ccc2[nH]c(=O)c(-c3noc(CC(C)C)n3)cc2c1	none (no result: Arbovirus inh, Redox H2O2 prof, PKD1 inh)
Clc1ccccc1C1=Nn2c(nnc2-c2ccncc2)SC1	Arbovirus inh 58.8
Cc1nn(C)c(C)c1N1C(=O)c2cccc3c(Br)ccc(c23)C1=O	none
Cc1ccccc1NC(=O)c1sc(NC(=O)COc2ccccc2)c(C#N)c1C	none
CCOC(=O)C1(CCc2ccccc2)CCN(C(=O)Cc2nonc2C)CC1	none
CCN(c1ccc(N=Cc2c(O)n(Cc3ccc(OC)cc3)c(=O)c3ccccc23)cc1)C(C)C	none
CCCCn1c(SCc2cccc([N+](=O)[O-])c2)nc2ccsc2c1=O	Arbovirus inh 34.4
COc1cccc(-c2cc(C(=O)Nn3cnnc3)c3ccccc3n2)c1	Arbovirus inh 38.3
CSc1nc(C)cc(Oc2ccccc2)n1	none
COC(=O)c1c(NC(=O)C2C3CCC(C3)C2C(=O)O)sc2c1CCCCC2 (stereo unspecified)	PKD1 inh 79
N#C/C(=C\c1ccc(O)c([N+](=O)[O-])c1)c1nc2ccccc2s1	Arbovirus inh 46
O=C(Nc1ccc2c(c1)OCCO2)c1ccco1	none
O=[N+]([O-])c1ccccc1CNC1CCCc2ccccc21 (stereo unspecified)	none
CCCCc1ccc(C2C(C#N)=C(N)SC(N)=C2C#N)s1	none
CC1CCCN(C(=O)c2cccc(S(=O)(=O)Nc3cc(C(F)(F)F)ccc3Cl)c2)C1 (stereo unspecified)	Arbovirus inh 42
CCCCNC(=O)c1ccccc1NC(=O)CCC	none
CC1C/C(=C/c2ccccn2)C(=O)/C(=C/c2ccccn2)C1 (stereo unspecified)	Wee1 degr inh 9.9
CC(=O)c1c(C(C)=O)c(C)n(NC(=O)c2ccccc2Cl)c1C	Wee1 degr inh 9.2
COc1ccc(/C=C/C(=O)Nc2cc(C(F)(F)F)ccc2Cl)cc1OC	Arbovirus inh 32.0
CCc1cc(C(=O)O)c(NC(=O)/C=C/c2ccc(OC)c(OC)c2)s1	Arbovirus inh 70.9
COc1cc(/C=C(\C#N)c2nc3ccccc3s2)cc([N+](=O)[O-])c1O	Arbovirus inh 36
COc1ccc(/C=C/C(=O)Nc2ccccc2C(=O)O)cc1	Arbovirus inh 50.9
CCN(CC)c1ccc(NC(=O)c2c(OC)cccc2OC)c(C)c1	Arbovirus inh 37.9
COc1ccc(-c2csc(/C(C#N)=C\c3ccc(O)c([N+](=O)[O-])c3)n2)cc1OC	none (no result: Arbovirus inh, Redox H2O2 prof, PKD1 inh)
COc1ccc2nc(C)cc(Sc3nc4ccccc4s3)c2c1	none (no result: Arbovirus inh, Redox H2O2 prof, PKD1 inh)
O=C(Cn1cccn1)c1ccccc1	none
